LMPTP inh = blocks human LMPTP phosphatase; P24666; recombinant LMPTP-A, OMFP fluorogenic substrate, fluorescence intensity; inhibition, % at 20 µM; 360,000 compounds, 0.22% hits;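 active means compounds that cut the enzyme signal by at least half of the control window in the single-dose screen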;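 further: plate controls were DMSO wells with enzyme plus substrate for no effect and substrate without enzyme for full effect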
Target sequence (P24666 whole entry, looked up): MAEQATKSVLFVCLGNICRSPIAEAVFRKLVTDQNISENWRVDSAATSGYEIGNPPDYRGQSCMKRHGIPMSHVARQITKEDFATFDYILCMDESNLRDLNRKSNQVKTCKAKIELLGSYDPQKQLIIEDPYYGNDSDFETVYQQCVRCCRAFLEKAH
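Assay system: LMPTP-A, protein tyrosine phosphatase of low molecular weight / Medium: pH 6.0 Bis-Tris buffer with DTT and Triton X-100 / Schedule: 50 min enzyme reaction at room temperature, protected from light / Measured by: endpoint fluorescence intensity from OMFP dephosphorylation / Read-out basis: % inhibition relative to no-enzyme and uninhibited control wells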
SUMO1-SIM PPI = alters human SUMO1 binding to SIM partners. P63165. SUMO1 binding to a labelled peptide, TR-FRET, 1 h. inhibition, % at 20 µM. 360,000 compounds, 0.33% hits. AID 602429; in the data active means inhibition above about 37%
Target sequence (P63165 whole entry, looked up): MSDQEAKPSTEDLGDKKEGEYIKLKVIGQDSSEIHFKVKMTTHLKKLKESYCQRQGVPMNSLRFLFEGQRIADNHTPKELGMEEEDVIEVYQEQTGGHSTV
STEP block = inhibitors of human striatal-enriched phosphatase STEP | AID 588621 | recombinant STEP, OMFP fluorogenic substrate, fluorescence | P54829 | inhibition, % at 20 µM | 360,000 compounds, 0.25% hits;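 active means inhibition at 20 µM, scaled per plate between control wells, above about 37%, limit read from the data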;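 further: 0% = DMSO with enzyme and substrate and 100% = substrate only without enzyme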
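Assay system: isolated STEP enzyme. Buffer or medium: pH 6.0 Bis-Tris with DTT and Tween 20. Also added: fluorogenic phosphatase substrate OMFP at 25 µM final. Dosing: 20 µM, 1% DMSO. Timing: 20 min reaction, room temperature, in the dark. Measured by: fluorescence intensity, excitation 480 nm, emission 540 nm. Evaluation: normalized % inhibition.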
DNMT1 inh = inhibitors of human DNMT1; 360,000 compounds, 0.83% hits; P26358; inhibition (reported as % activation of signal), % at 10 µM; DNMT1 molecular beacon, Hinp1I cleavage, fluorescence; in the data active means inhibition above about 50%
Scp1 inh = Scp-1 (human) phosphatase inhibition; Q9GZU7; Recombinant Scp1, phosphopeptide, malachite green phosphate absorbance; inhibition, % at 20 µM; 340,000 compounds, 0.88% hits;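 active means inhibition above about 50% at 20 µM, limit read from the data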;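 further: plate controls were DMSO wells with enzyme for no effect and wells lacking enzyme for full effect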
Target sequence (Q9GZU7 76-261 limits assumed): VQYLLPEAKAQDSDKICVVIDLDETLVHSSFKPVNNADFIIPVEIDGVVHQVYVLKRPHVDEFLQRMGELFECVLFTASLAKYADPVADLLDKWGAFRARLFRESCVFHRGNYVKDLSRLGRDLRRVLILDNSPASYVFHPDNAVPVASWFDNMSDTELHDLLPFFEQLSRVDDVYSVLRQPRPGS
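Test system: SCP-1 catalytic domain; Buffer or medium: Acidic Tris acetate buffer with magnesium and detergent; Also added: Phosphorylated 17-residue peptide substrate; Compound: single 20 µM dose, 1% DMSO; Schedule: enzyme reaction 45 min at room temperature, colour 5 min, stabilisation 30 min; Signal: Phosphate-binding colour reagent, absorbance read at 630 nm.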
DNMT1 interf DR = counter-screen for DNMT1 inhibitors: spectral interference, dose response; shares compounds with DNMT1 inh; molecular beacon fluorescence; IC50, µM; 200 tested, under 10 active; AID 602382; call rule not given here
DNMT1 confirm = DNMT1 inhibition confirmation, single concentration. inhibition, % at 10 µM. AID 602385. DNMT1 molecular beacon HinP1I cleavage, fluorescence. 2,300 compounds, 8% hits. shares compounds with DNMT1 inh;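 active means average inhibition of at least 30% in the single-concentration confirmation test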
DNMT1 interf = beacon fluorescence artifact counter-screen | shares compounds with DNMT1 inh | DNMT1 molecular beacon spectral interference counterscreen, fluorescence 485/520 | activation (fluorescence interference), % at 10 µM | 2,300 compounds, 1% hits;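 active means activation of at least 30% at 10 µM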;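 further: DNMT1 catalytic domain with a HinP1I cleavage step and a FAM/dabcyl DNA beacon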
Numbers without * were called inactive; x = no result given. In the library only some 1.8% were active in any assay of this set; here they are far more common.

SMILES | LMPTP inh | SUMO1-SIM PPI | STEP block | DNMT1 inh | Scp1 inh | DNMT1 confirm | DNMT1 interf | others
Oc1c(CN2CCOCC2)cc(CN2CCOCC2)cc1CN1CCOCC1 | -1.6 | 4.2 | 1.1 | 87.3* | -7.6 | 1.3 | 4.5
COCCn1c(N)c(C(=O)NCC2CCCO2)c2nc3ccccc3nc21 (configuration not stated) | 1.5 | -1.6 | 0.7 | -17.9 | -0.4 | x | x
O=S(=O)(NCc1ccccc1)c1cccc2nsnc12 | 0.9 | -28.7 | -0.9 | 85.3* | 9.0 | 1.0 | 2.4
COCCCn1c2nc3ccccc3nc2c2c(=O)n(-c3ccccc3OC)cnc21 | 0.3 | -23.4 | -0.9 | 5.2 | 5.4 | x | x
Fc1ccc(CNc2ccc(N3CCN(Cc4ccccc4)CC3)cc2)cc1 | 1.6 | -0.9 | 1.5 | 62.2* | 5.6 | 0.8 | 3.5
COc1cc(C)cc(C(=O)O)c1C1=C(O)c2cccc(O)c2C(=O)C1=O | 3.6 | 6.9 | 6.4 | 66.4* | 47.4 | 17.2 | -2.0
COc1ccc(NC(=O)COC(=O)C2CCN(S(=O)(=O)c3ccccc3)CC2)cc1Cl | 0.9 | 1.1 | -0.6 | -3.3 | -15.2 | x | x
CN(CC(=O)Nc1ccc(Cl)c(C(F)(F)F)c1)C(=O)C1CC(=O)N(C2CCCC2)C1 (configuration not stated) | 0.0 | -2.2 | -0.2 | -2.8 | 10.4 | x | x
COc1ccc(-c2cc(C(=O)N(C)CC(=O)Nc3cccc(F)c3)c3ccccc3n2)cc1OC | 1.2 | -0.3 | 4.5 | -0.2 | x | x | x
Cc1ccc(S(=O)(=O)N2[C@@H](c3ccc(Br)cc3)C(C(=O)O)=CC[C@H]2c2cccc(Cl)c2)cc1 | 0.6 | 9.9 | -0.3 | 5.7 | -0.1 | x | x
NC(=O)c1nsc(C(=O)N(c2ccccc2)C(C(=O)NC2CCCC2)c2cccs2)c1N (configuration not stated) | 9.8 | -2.8 | -2.6 | 53.7* | 1.8 | 6.5 | -0.5
O=C(CCN1C(=O)/C(=C/c2ccco2)SC1=S)Nc1ccc(C(=O)O)c(O)c1 | 22.3 | 46.8* | 48.0* | 81.3* | 65.5* | 4.4 | -0.1
Cc1ccsc1C(=O)C1CCCN(Cc2cccn2-c2ccc(Cl)cn2)C1 (configuration not stated) | 1.0 | -1.3 | 3.2 | 112.7* | 26.3 | 0.5 | -2.0
CCC(C)[C@H](N)C(=O)NC[C@H]1CC[C@H](C(=O)N[C@@H](Cc2ccccc2)C(=O)O)CC1 (some centres not stated) | -2.7 | -3.5 | -3.9 | 2.1 | 4.2 | x | x
CCOC(=O)c1c(C)[nH]c(C(=O)OC(C)C(=O)Nc2ccc(C)cc2)c1C (configuration not stated) | 1.4 | 2.9 | -1.8 | 74.2* | x | -2.1 | -2.5
N#Cc1nc(-c2ccc(OCc3ccc(Cl)cc3)cc2)oc1N1CCC(C(N)=O)CC1 | 3.3 | 71.4* | 8.2 | 67.1* | -0.4 | -0.5 | 1.8
COc1cc(OC)cc(-c2c(-c3cccs3)c3cc(-c4ccc(OCc5ccccc5)cc4)ccc3n2C)c1 | -0.3 | -6.6 | 4.4 | 52.0* | -11.4 | -0.2 | -1.2
CC1(C(=O)NCc2cccs2)CCN1C(=O)Cc1ccc(Cl)cc1Cl (configuration not stated) | -1.2 | 2.6 | -0.5 | 5.9 | x | x | x
CCN(CCNC(=O)c1ccc(CSc2nc3ccncc3[nH]2)cc1)c1ccccc1 | 8.5 | 3.5 | -0.9 | -1.4 | -15.3 | x | x
Cn1c2ccccc2c2cc(/C=N/NC(=O)c3cc(O)cc(O)c3)ccc21 | 8.9 | 38.0 | 11.6 | 23.2 | 48.9 | x | x
Cc1c(O)ccc2c(CN3CCN(Cc4ccccc4)CC3)cc(=O)oc12 | -2.0 | -10.1 | -1.7 | 2.4 | 2.2 | x | x
COc1ccc(NC(=O)c2ccco2)c2ccccc12 | 1.0 | -10.5 | -2.6 | -5.3 | -12.3 | x | x
CCCc1cc(=O)oc2c(C)c(OCC(=O)c3ccc(N4CCCC4)cc3)ccc12 | 5.9 | 1.0 | 1.6 | 57.3* | 40.0 | 6.4 | -1.6
Cc1ccc(C(=O)Nc2ccc(S(=O)(=O)N3CCN(C)CC3)cc2)cc1 | -0.5 | -0.1 | 0.4 | 67.2* | -12.1 | 4.6 | 4.1
COc1ccc(OC)c2sc(NC(=O)c3ccc(Br)s3)nc12 | 20.8 | 13.1 | 3.7 | 56.6* | -9.2 | 2.4 | -3.4
SMILES | LMPTP inh | SUMO1-SIM PPI | STEP block | DNMT1 inh | Scp1 inh | DNMT1 confirm | DNMT1 interf | others
Cc1cc(C(=O)OCC(=O)NC2CCCCC2C)c2ccccc2n1 (configuration not stated) | -1.2 | -9.3 | 2.4 | 4.8 | 4.3 | x | x
CC1Sc2ccc(S(=O)(=O)NCCc3ccc(Cl)cc3)cc2NC1=O (configuration not stated) | 1.5 | -2.3 | -1.4 | -3.7 | -2.4 | x | x
CC1(C)CC(Cc2ccccc2C(F)(F)F)N(C(=O)OC(C)(C)C)C1 (configuration not stated) | 0.2 | -1.4 | x | x | x | x | x
NC(=S)N/N=C/c1coc2c(ccc3ccccc32)c1=O | 15.7 | 1.7 | -2.3 | 54.6* | -6.5 | 1.8 | -7.2
Cc1cccc(C)c1-n1cccc1/C=C1/C(=N)N2C(=NC1=O)SN=C2S(C)(=O)=O | 1.8 | -1.3 | -2.9 | -4.5 | 2.6 | x | x
O=C(CN1C(=O)C(c2ccc(F)cc2)=NC12CCCC2)Nc1ccc(F)cc1 | -0.8 | 5.4 | -2.7 | 1.5 | -1.2 | x | x
C=C/C(C)=C/CC1C(=C)CCC2C(C)(C(=O)O)CCCC12C (configuration not stated) | 0.1 | 15.7 | -0.2 | 80.8* | 4.2 | 10.8 | -3.5
COc1ccc(OC)c2sc(NC(=O)c3ccc(Cl)s3)nc12 | 7.1 | -1.2 | 1.2 | 60.8* | -11.9 | 6.3 | 0.0
COc1ccc(O)c(C(=O)c2cnn(-c3ccccc3)c2)c1 | 1.4 | -4.7 | 2.7 | -0.9 | -5.2 | x | x
O=C(COC(=O)c1ccc(Br)o1)Nc1ncc([N+](=O)[O-])s1 | 3.2 | 4.2 | 1.0 | 71.2* | 17.8 | 18.9 | -4.1
Cc1cccc(C)c1NC(=O)C1c2cccc[n+]2CC(=O)N1Cc1ccc2c(c1)OCO2 (configuration not stated) | -1.1 | 0.4 | 1.8 | -9.2 | 5.3 | x | x
COc1ccc([C@H]2[C@H](C(=O)C(C)(C)C)N3N=Cc4ccccc4C3[C@]23N=C(c2ccccc2)OC3=O)cc1OC (some centres not stated) | 1.0 | -5.2 | 0.7 | 55.0* | -4.6 | 3.0 | 1.9
COc1cccc(OC)c1C(=O)Nc1cc2c(cc1N1CCOCC1)n(C)c(=O)n2C | 0.1 | 6.5 | -1.6 | -0.7 | -14.1 | x | x
Cc1ccc(C)c(OCC(=O)Nc2cccc(S(=O)(=O)NC3=NCCCCC3)c2)c1 | 0.7 | 13.0 | 0.1 | -1.9 | 3.8 | x | x
COc1ccc(/C=C(\C#N)C(=O)NCCc2ccccc2)cc1OCc1ccccc1 | 5.0 | -0.4 | 0.9 | -9.6 | -23.6 | x | x
CCc1nc2c(OCc3ccc(C#N)cc3)cccn2c1N(C)C(=O)C(C)C | 3.9 | -1.5 | 1.3 | -3.2 | x | x | x

Screening data: PubChem BioAssay, Sanford-Burnham Center for Chemical Genomics
